# APOBEC3A inh: inhibitors of human APOBEC3A DNA deaminase; P31941; recombinant A3A, FAM/TAMRA ssDNA deamination fluorescence; inhibition, % at 20 µM; 330,000 compounds, 0.41% hits;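 active = at least 40% inhibition at 20 µM here, with at most 30% in a related deaminase screen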;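 also: plate controls were A3A with DMSO for no effect and wells lacking A3A enzyme for full effect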
# Target sequence (P31941 whole entry, looked up): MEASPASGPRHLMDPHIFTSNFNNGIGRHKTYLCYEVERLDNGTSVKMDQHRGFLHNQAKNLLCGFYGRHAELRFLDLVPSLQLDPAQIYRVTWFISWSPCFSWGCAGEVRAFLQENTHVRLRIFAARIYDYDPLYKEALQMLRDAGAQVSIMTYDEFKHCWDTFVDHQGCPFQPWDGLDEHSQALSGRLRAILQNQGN
# APJ agonist: agonists of human APJ apelin receptor; P35414; CHO-K1 APJ PathHunter beta-arrestin, luminescence; 0% DMSO wells, 100% apelin; activation, % at 20 µM; 330,000 compounds, 0.11% hits; AID 2520;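 active = activation more than six SD over the plate average, tested at 20 µM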;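 also: 0% = DMSO alone and 100% = apelin-13 at 10 nM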
#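 Assay system: CHO-K1 APJ beta-arrestin complementation cell line / Compound: single test compound dose, 20 µM final, 1% DMSO / Times: overnight seeding, 90 min compound at 25 °C, 1 h detection / Technique: beta-gal luminescence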
# APJ antag: APJ receptor antagonism; inhibition, % at 20 µM; CHO-K1 APJ beta-arrestin complementation, luminescence; 330,000 compounds, 0.32% hits;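 active = inhibition above about 40% at 20 µM, limit read from the data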;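 also: cells challenged with 10 nM apelin-13 agonist together with compound; plate controls were apelin-13 plus DMSO wells for no effect and DMSO wells lacking apelin-13 for full effect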
# CCR6 antag: blocks CCL20-driven beta-arrestin recruitment at human CCR6; P51684; CHO-K1 CCR6 PathHunter beta-arrestin, luminescence, CCL20-stimulated; inhibition, % at 20 µM; 340,000 compounds, 0.49% hits;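 active = compounds whose inhibition of the agonist-driven luminescence signal at 20 µM reaches about 50%, limit read from the data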;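 also: cells stimulated with CCL20 at 14 nM final; plate controls were DMSO with CCL20 for no effect and DMSO without agonist for full effect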
# Target sequence (P51684 whole entry, looked up): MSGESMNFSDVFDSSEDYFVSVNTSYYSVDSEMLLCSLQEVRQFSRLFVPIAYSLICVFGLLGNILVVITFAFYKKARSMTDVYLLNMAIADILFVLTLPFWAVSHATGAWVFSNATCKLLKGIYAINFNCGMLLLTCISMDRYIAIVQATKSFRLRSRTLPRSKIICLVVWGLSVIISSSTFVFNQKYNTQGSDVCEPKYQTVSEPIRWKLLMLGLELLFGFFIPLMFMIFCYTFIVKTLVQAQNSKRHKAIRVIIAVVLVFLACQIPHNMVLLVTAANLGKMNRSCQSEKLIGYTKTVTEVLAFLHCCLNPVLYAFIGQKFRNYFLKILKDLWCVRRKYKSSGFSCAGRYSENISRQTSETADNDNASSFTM
# CXCR6 inh: CXCR6 (human) receptor inhibition; CHO-K1 PathHunter CXCR6 beta-arrestin, luminescence; inhibition, % at 20 µM; 360,000 compounds, 0.36% hits; O00574; in the data active = inhibition above about 34%, passing the limit was not always enough;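 also: antagonist mode with CXCL16 agonist at 10 nM final; 0% = 10 nM CXCL16 with DMSO and 100% = unstimulated wells without agonist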
# A3G deaminase: blocks human APOBEC3G single-stranded DNA deamination; 330,000 compounds, 0.28% hits; recombinant A3G, ssDNA deamination FAM/TAMRA fluorescence; Q9HC16; inhibition, % at 20 µM;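 active = inhibition of at least 40% at 20 µM, with no more than 30% in the related APOBEC3A deaminase screen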;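 also: plate controls were DMSO wells with A3G for no effect and wells lacking A3G enzyme for full effect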
# A3A conf: confirmation of human APOBEC3A DNA deaminase inhibitors; 1,400 compounds, 63% hits; recombinant A3A, ssDNA deaminase UDG fluorescence assay; shares compounds with APOBEC3A inh; AID 493151; inhibition, % at 20 µM;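 active = inhibition reaching a set limit, 80% of the first screen's cutoff, at 20 µM in any replicate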;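 also: plate controls were DMSO wells with A3A for no effect and wells lacking A3A enzyme for full effect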
# UDG A3A counter: inhibits UDG, flagging false APOBEC3A inhibitors; shares compounds with APOBEC3A inh; 1,000 tested, under 10 active; UDG counterscreen, FAM/TAMRA uracil oligo fluorescence; inhibition, % at 20 µM; call rule not given here
# The depositor's hits bear a star; x = no result given. A selection: hits, their analogues and other compounds. The true share with any hit is near 1.4%.
SMILES,APOBEC3A inh,APJ agonist,APJ antag,CCR6 antag,CXCR6 inh,A3G deaminase,A3A conf,UDG A3A counter
O=C(OCc1cc(=O)n2c(n1)sc1ccccc12)c1cccc(O)c1,22,1,-3,21,-7,11,x,x
Cc1c(C(=O)N2CC(C)OC(C)C2)[nH]c2ccc(Br)cc12 (stereo unspecified),-2,-1,3,11,1,-6,x,x
COc1ccc2cc(C)c3nnc(SCC(=O)Nc4cc(OC)c(OC)cc4C(=O)O)n3c2c1,99*,3,-19,0,0,-1,0,0
CCCCN(C(=O)c1cnccn1)c1c(N)n(CCC)c(=O)[nH]c1=O,45*,-2,5,9,-3,20,46*,-2
CC1=C(C(=O)OCc2ccc([N+](=O)[O-])cc2)N2C(=O)C(NC(=O)Cc3ccccc3)C2SC1 (stereo unspecified),50*,2,-1,8,-2,-2,40*,-3
CC1C(c2ccccc2)OCCN1C(=S)NC(=O)c1ccccc1 (stereo unspecified),x,x,x,x,3,x,x,x
COC(=O)c1c(Sc2ccccc2)c2ccccc2n1C,58*,-2,12,14,-2,11,82*,2
Cc1cccc(C(=O)Nc2cccc(C(=O)N/N=C/c3ccncc3)c2)c1,-4,1,4,0,-6,-4,x,x
CCN(CC(=O)Nc1ccc(NC(C)=O)cc1)C(=O)/C=C/c1cn(-c2ccccc2)nc1-c1cccs1,45*,11,3,15,3,4,16,x
CCOc1cc(N2CCOCC2)c(OCC)cc1NS(=O)(=O)c1cc(NC(C)=O)ccc1OC,46*,4,-28,-6,-18,6,20*,-3
COc1ccc(NC(=O)CCCSc2ccccc2)cc1,42*,-3,0,3,6,9,7,x
CCSC1=NC(=O)/C(=C2/C=Cc3ccccc3N2CC)S1,40*,-2,25,41,28,21,18,x
CC(C)C1Nc2ccc(C(=O)O)cc2C2C=CCC21 (stereo unspecified),40*,1,-11,9,-4,28,42*,6
COC(=O)C1=C(C)N(Cc2ccccc2)C(=NCCc2cccnc2)N[C@H]1c1ccccc1,80*,-2,0,15,10,27,74*,-3
CCC1Sc2ccc(S(=O)(=O)CCC(=O)N3CCc4ccccc43)cc2NC1=O (stereo unspecified),66*,-4,3,1,-2,-4,17,7
CCCc1nc2ccccc2c(C(=O)N(CC)CC(=O)NCc2cccs2)c1CC,50*,2,2,3,-11,5,2,x
CN(CC(=O)Nc1ccccc1C(F)(F)F)C(=O)CSCc1ccccc1,1,0,-17,9,6,-6,x,x
O=C(NCC(c1ccco1)N1CCOCC1)c1c(F)cccc1F (stereo unspecified),43*,-2,10,-4,2,-7,-2,-3
C=CC#CC1(O)CC(C)[N+](C)(C)CC1C (stereo unspecified),56*,-3,0,14,-2,28,71*,-1
CC(C)c1ccc(N(CC(=O)NC2CCCC2)C(=O)CCC(=O)Nc2ccccn2)cc1,-3,-1,-25,7,4,-10,x,x
CCC(Sc1nnnn1C)C(=O)Nc1ccc(C(C)=O)cc1 (stereo unspecified),40*,-2,-17,2,-10,18,29,x
O=CC1=C(c2ccccc2)Oc2ccccc2O1,3,5,12,4,2,5,x,x
S=c1[nH]nc(-c2ccc(Cl)cc2)n1CCCN1CCOCC1,3,-2,-4,1,-2,-3,x,x
CCn1c(CC(=O)Nc2ccc(C)c(Cl)c2)nnc1SCc1ccc(Cl)c(Cl)c1,-4,7,-14,8,2,-1,x,x
CN(CC(=O)Nc1cccc(F)c1)C(=O)c1ccc2c(c1)OCCO2,40*,-7,12,10,-10,4,2,x
SMILES,APOBEC3A inh,APJ agonist,APJ antag,CCR6 antag,CXCR6 inh,A3G deaminase,A3A conf,UDG A3A counter
CC1CCN(C(=S)NC(=O)c2cccs2)CC1,-3,-2,15,0,10,-1,x,x
CCOc1ccc(NC(=O)c2ccncc2)cc1,-3,-4,-9,-18,-5,-6,x,x
Cc1ccc(S(=O)(=O)Nc2c(O)ccc3ccccc23)cc1,0,7,-22,0,-12,5,x,x
Cc1cc(/C=C2\SC(=O)N(C)C2=O)c(C)n1-c1ccc(S(N)(=O)=O)cc1,50*,-2,19,-8,-8,16,63*,-1
Cc1cc2nc(C(C)(C)C)c(Cc3ccccc3C(F)(F)F)n2c(C)c1Br,x,x,x,x,-4,x,x,x
Cn1cnc(S(=O)(=O)N2CCCCC2c2cc(C(=O)NCc3ccc(Cl)c(Cl)c3)no2)c1 (stereo unspecified),x,x,x,x,4,x,x,x
c1ccc2c(c1)nc(N1CCCCCC1)c1ccccc12,67*,-4,-10,14,5,12,67*,-2
OCCNC1=NCCN1,56*,-2,11,-4,-1,18,76*,1
CN(C)C1=NC[C@H](Cc2ccccc2)N1CC1CCCCCC1,-3,-4,-51,8,11,-6,x,x
CC1=C/C(=N\OS(=O)(=O)c2ccccc2)C(C(C)C)=CC1=O,x,x,x,21,7,x,x,x
Cc1nc2ccc(C(=O)N/N=C/c3ccccc3O)cc2[nH]1,2,-1,-43,1,-5,3,x,x
Nc1ccc(C(=O)OCc2ccncc2)cc1[N+](=O)[O-],6,-4,-7,6,-2,-11,x,x
O=C(Cc1cccs1)Nc1nnc(Cc2ccccc2)s1,64*,5,-10,12,3,29,46*,-3
COc1cc2c(cc1OC)C(c1cc(Br)ccc1F)N(C(=O)CCl)CC2 (stereo unspecified),-2,-1,16,10,12,-7,x,x
COCOCCn1cc(CN2CCS(=O)(=O)N(Cc3ccc(-c4cccc(N(C)C)c4)cc3)C(C(C)C)C2=O)nn1 (stereo unspecified),x,x,x,x,1,x,x,x
O=C1C=C(O)CC(c2ccco2)C1 (stereo unspecified),46*,-2,-3,10,-10,13,53*,-4
CCOc1ccc(NC(=O)Cn2ncc3ccccc32)cc1,-1,-1,4,3,-5,-5,x,x
